Reference: ChEMBL document CHEMBL4251662, “Alkyl indole-based cannabinoid type 2 receptor tools: Exploration of linker and fluorophore attachment” (Eur J Med Chem, 2018)
pEC50, pIC50, pKi: −log10 of the molar value. Active and inactive are the calls of the source. The rule behind the calls is not given here.

Legend:
[1] = target: T1, Cannabinoid receptor 2 (Homo sapiens, UniProt P34972); experiment: Displacement of [3H]CP55,940 from N-terminal HA-tagged human CB2 receptor expressed in HEK293 cell membranes at 10 uM after 1 hr by microbeta scintillation counting method relative to control
In short: (§1)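 Single-point competition screen against [3H]CP55,940 in HEK293 cells over-expressing 3HA-tagged hCB2 or hCB1. Compounds giving more than 50% displacement went on to full concentration-response curves.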

[2] = target: T1, Cannabinoid receptor 2; experiment: Displacement of [3H]CP55,940 from N-terminal HA-tagged human CB2 receptor expressed in HEK293 cell membranes after 1 hr by microbeta scintillation counting method; conditions: read-out: Ki
[3] = target: T2, Cannabinoid receptor 1 (Homo sapiens, UniProt P21554); experiment: Displacement of [3H]CP55,940 from N-terminal HA-tagged human CB1 receptor expressed in HEK293 cell membranes at 10 uM after 1 hr by microbeta scintillation counting method relative to control; in short: as §1
[4] = target: T2, Cannabinoid receptor 1; experiment: Displacement of [3H]CP55,940 from N-terminal HA-tagged human CB1 receptor expressed in HEK293 cell membranes after 1 hr by microbeta scintillation counting method; conditions: read-out: Ki
[5] = target: T1, Cannabinoid receptor 2; experiment: Inverse agonist activity at N-terminal HA-tagged human CB2 receptor expressed in HEK293 cells transfected with YFP-Epac-RLuc assessed as increase in forskolin-stimulated cAMP level by BRET assay; assay type: functional, cell-based
In short: (§2)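 BRET cAMP biosensor read-out in HEK293 cells expressing HA-tagged human CB1 or CB2, with forskolin stimulation (5 µM). Concentration-response curves; area-under-curve values normalised to forskolin alone = 100% and basal = 0%. EC50 taken for agonists and IC50 for inverse agonists. Mean of at least three independent experiments, each point in duplicate.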

[6] = target: T1, Cannabinoid receptor 2; experiment: Inverse agonist activity at N-terminal HA-tagged human CB2 receptor expressed in HEK293 cells transfected with YFP-Epac-RLuc assessed as increase in forskolin-stimulated cAMP level by BRET assay relative to control; assay type: functional, cell-based; in short: as §2
[7] = target: T2, Cannabinoid receptor 1; experiment: Agonist activity at N-terminal HA-tagged human CB1 receptor expressed in HEK293 cells transfected with YFP-Epac-RLuc assessed as decrease in forskolin-stimulated cAMP level by BRET assay; assay type: functional, cell-based; in short: as §2
[8] = target: T2, Cannabinoid receptor 1; experiment: Agonist activity at N-terminal HA-tagged human CB1 receptor expressed in HEK293 cells transfected with YFP-Epac-RLuc assessed as decrease in forskolin-stimulated cAMP level by BRET assay relative to control; assay type: functional, cell-based; in short: as §2
[9] = target: T1, Cannabinoid receptor 2; experiment: Inverse agonist activity at N-terminal HA-tagged human CB2 receptor expressed in HEK293 cells transfected with YFP-Epac-RLuc assessed as increase in forskolin-stimulated cAMP level at 10 uM by BRET assay; assay type: functional, cell-based
[10] = target: T2, Cannabinoid receptor 1; experiment: Agonist activity at N-terminal HA-tagged human CB1 receptor expressed in HEK293 cells transfected with YFP-Epac-RLuc assessed as decrease in forskolin-stimulated cAMP level at 10 uM by BRET assay; assay type: functional, cell-based
In short: (§3)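 Single-concentration screen at 10 µM in CB receptor-expressing HEK293 cells, run with and without CP55,940 as reference agonist. Forskolin-stimulated cAMP read by BRET biosensor. A fall in cAMP is scored as agonism and a rise as inverse agonism.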

[11] = system: HEK293; experiment: Effect on forskolin-stimulated cAMP level in HEK293 cells at 10 uM by BRET assay relative to control; assay type: ADME, cell-based; conditions: human, hek293, 10 µM
In short: (§4)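 Wild-type HEK293 cells lacking transfected receptor, tested at 10 µM and 1 µM. Forskolin-stimulated cAMP measured by BRET as a check that responses are receptor-mediated.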

[12] = system: HEK293; experiment: Effect on forskolin-stimulated cAMP level in HEK293 cells at 1 uM by BRET assay relative to control; assay type: ADME, cell-based; conditions: human, hek293, 1 µM; in short: as §4
[13] = target: Proprotein convertase subtilisin/kexin type 9 (Homo sapiens) (UniProt Q8NBP7); experiment: Inhibition of PCSK9 (unknown origin)
[14] = target: T3, Free fatty acid receptor 4 (Homo sapiens) (UniProt Q5NUL3); experiment: Agonist activity at GPR120 (unknown origin); assay type: functional
T3 sequence (whole entry): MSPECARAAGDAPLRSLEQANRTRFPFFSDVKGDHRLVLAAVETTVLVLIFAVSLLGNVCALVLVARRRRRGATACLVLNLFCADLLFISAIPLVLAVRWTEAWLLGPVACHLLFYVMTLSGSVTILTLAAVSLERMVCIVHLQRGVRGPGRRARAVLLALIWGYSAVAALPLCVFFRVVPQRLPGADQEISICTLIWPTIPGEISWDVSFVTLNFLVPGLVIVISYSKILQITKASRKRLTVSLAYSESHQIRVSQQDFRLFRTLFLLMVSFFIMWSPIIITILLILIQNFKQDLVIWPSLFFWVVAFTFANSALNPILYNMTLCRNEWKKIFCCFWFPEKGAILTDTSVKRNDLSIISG

[15] = target: Interleukin-17A (Homo sapiens) (UniProt Q16552); experiment: Inhibition of IL-17 (unknown origin) assessed as disruption of IL-17 protein-protein interaction
[16] = system: Leishmania donovani; experiment: Growth inhibition of Leishmania donovani; assay type: functional, organism-based
[17] = target: Potassium voltage-gated channel subfamily KQT member 2 (Homo sapiens) (UniProt O43526); experiment: Agonist activity at KCNQ2 (unknown origin)
[18] = target: T4, Potassium voltage-gated channel subfamily KQT member 3 (Homo sapiens) (UniProt O43525); experiment: Agonist activity at KCNQ3 (unknown origin)
T4 sequence (whole entry): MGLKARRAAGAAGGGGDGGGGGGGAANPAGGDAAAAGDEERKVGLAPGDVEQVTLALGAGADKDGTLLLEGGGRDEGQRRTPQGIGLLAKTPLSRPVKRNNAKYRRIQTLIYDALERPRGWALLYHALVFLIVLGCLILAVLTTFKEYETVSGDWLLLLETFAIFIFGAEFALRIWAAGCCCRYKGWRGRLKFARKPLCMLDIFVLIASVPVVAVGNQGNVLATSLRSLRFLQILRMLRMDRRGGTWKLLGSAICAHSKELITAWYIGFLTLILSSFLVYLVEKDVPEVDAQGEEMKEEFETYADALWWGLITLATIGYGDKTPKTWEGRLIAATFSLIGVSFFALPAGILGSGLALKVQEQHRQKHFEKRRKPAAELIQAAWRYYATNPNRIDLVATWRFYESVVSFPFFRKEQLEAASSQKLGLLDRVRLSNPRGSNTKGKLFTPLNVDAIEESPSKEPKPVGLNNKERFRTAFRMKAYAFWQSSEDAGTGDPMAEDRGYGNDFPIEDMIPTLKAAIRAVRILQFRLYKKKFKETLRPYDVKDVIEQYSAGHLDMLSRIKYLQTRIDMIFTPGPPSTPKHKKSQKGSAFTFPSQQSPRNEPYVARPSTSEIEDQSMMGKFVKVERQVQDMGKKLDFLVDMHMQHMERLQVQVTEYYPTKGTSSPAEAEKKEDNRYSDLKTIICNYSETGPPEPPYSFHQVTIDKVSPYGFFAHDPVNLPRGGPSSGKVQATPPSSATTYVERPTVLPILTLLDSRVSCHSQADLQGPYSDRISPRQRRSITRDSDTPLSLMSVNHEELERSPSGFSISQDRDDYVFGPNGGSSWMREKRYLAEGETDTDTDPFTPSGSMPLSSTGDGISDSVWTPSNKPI

[19] = target: T5, Nicotinamide N-methyltransferase (Homo sapiens) (UniProt P40261); experiment: Inhibition of NNMT (unknown origin)
T5 sequence (whole entry): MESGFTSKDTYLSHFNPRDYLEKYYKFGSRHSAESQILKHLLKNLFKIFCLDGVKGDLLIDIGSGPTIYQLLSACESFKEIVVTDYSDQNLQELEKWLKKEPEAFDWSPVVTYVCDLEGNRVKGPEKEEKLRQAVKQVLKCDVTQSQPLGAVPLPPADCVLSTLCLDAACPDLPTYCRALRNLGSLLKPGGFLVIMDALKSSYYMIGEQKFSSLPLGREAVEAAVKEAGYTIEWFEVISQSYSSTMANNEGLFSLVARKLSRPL

[20] = target: T1, Cannabinoid receptor 2; experiment: Activity at N-terminal HA-tagged human CB2 receptor expressed in HEK293 cells transfected with YFP-Epac-RLuc assessed as effect on forskolin-stimulated cAMP level by BRET assay; assay type: functional, cell-based; in short: as §2
[21] = target: T1, Cannabinoid receptor 2; experiment: Activity at N-terminal HA-tagged human CB2 receptor expressed in HEK293 cells transfected with YFP-Epac-RLuc assessed as effect on forskolin-stimulated cAMP level by BRET assay relative to control; assay type: functional, cell-based; in short: as §2
[22] = target: T2, Cannabinoid receptor 1; experiment: Activity at N-terminal HA-tagged human CB1 receptor expressed in HEK293 cells transfected with YFP-Epac-RLuc assessed as effect on forskolin-stimulated cAMP level by BRET assay; assay type: functional, cell-based; in short: as §2
[23] = target: T2, Cannabinoid receptor 1; experiment: Activity at N-terminal HA-tagged human CB1 receptor expressed in HEK293 cells transfected with YFP-Epac-RLuc assessed as effect on forskolin-stimulated cAMP level by BRET assay relative to control; assay type: functional, cell-based; in short: as §2
[24] = target: T1, Cannabinoid receptor 2; experiment: Agonist activity at N-terminal HA-tagged human CB2 receptor expressed in HEK293 cells transfected with YFP-Epac-RLuc assessed as decrease in forskolin-stimulated cAMP level by BRET assay; assay type: functional, cell-based; in short: as §2
[25] = target: T1, Cannabinoid receptor 2; experiment: Agonist activity at N-terminal HA-tagged human CB2 receptor expressed in HEK293 cells transfected with YFP-Epac-RLuc assessed as decrease in forskolin-stimulated cAMP level by BRET assay relative to control; assay type: functional, cell-based; in short: as §2
[26] = target: T1, Cannabinoid receptor 2; experiment: Agonist activity at N-terminal HA-tagged human CB2 receptor expressed in HEK293 cells transfected with YFP-Epac-RLuc assessed as decrease in forskolin-stimulated cAMP level at 10 uM by BRET assay; assay type: functional, cell-based; in short: as §3

Chain of Interleukin-17A (Homo sapiens) (Q16552 whole entry): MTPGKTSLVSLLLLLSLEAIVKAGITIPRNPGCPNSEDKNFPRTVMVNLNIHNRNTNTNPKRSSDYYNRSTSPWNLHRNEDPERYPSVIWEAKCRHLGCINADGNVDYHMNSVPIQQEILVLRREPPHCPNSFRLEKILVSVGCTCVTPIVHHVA
T2 sequence (P21554 whole entry): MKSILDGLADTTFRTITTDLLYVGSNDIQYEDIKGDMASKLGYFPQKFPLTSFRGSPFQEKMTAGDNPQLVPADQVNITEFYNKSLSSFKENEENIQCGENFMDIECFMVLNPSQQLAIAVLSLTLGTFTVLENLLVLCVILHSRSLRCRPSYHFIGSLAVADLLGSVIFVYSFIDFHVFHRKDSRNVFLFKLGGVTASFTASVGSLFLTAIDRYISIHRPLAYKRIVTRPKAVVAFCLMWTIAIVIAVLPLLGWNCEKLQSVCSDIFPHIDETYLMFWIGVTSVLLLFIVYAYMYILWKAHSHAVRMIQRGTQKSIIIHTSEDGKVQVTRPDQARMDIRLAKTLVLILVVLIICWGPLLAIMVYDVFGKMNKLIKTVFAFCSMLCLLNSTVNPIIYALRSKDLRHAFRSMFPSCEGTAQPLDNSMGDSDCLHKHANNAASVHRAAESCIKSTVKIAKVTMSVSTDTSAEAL
Chain of Potassium voltage-gated channel subfamily KQT member 2 (Homo sapiens) (O43526 whole entry): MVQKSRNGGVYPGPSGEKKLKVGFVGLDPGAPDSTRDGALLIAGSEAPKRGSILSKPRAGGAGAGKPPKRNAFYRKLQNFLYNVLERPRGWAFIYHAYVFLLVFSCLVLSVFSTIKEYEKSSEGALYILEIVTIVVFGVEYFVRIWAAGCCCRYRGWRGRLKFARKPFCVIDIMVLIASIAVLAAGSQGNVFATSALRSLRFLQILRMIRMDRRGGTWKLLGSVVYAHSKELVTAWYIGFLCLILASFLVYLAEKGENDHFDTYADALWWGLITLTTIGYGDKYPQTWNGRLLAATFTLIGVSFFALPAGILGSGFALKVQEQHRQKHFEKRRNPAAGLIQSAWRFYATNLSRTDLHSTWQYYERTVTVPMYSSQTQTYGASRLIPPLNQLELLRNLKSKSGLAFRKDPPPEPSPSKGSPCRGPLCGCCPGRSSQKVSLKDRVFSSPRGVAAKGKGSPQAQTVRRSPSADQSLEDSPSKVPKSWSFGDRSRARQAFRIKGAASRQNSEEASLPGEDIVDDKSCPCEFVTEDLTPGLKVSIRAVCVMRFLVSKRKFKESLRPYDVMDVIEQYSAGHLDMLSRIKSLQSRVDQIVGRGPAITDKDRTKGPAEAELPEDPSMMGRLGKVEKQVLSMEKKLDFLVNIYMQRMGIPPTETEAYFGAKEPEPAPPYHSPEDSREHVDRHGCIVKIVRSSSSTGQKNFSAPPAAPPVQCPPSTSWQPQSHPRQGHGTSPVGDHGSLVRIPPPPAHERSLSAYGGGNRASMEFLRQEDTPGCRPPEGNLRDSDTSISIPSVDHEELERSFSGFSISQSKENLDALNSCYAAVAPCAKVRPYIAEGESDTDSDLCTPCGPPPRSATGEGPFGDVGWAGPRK
Chain of Proprotein convertase subtilisin/kexin type 9 (Homo sapiens) (Q8NBP7 31-152 limits assumed): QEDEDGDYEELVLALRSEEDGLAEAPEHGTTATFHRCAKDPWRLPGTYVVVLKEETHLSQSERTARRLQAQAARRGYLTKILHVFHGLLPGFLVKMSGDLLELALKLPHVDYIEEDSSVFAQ
Chain of Proprotein convertase subtilisin/kexin type 9 (Homo sapiens) (Q8NBP7 153-692 limits assumed): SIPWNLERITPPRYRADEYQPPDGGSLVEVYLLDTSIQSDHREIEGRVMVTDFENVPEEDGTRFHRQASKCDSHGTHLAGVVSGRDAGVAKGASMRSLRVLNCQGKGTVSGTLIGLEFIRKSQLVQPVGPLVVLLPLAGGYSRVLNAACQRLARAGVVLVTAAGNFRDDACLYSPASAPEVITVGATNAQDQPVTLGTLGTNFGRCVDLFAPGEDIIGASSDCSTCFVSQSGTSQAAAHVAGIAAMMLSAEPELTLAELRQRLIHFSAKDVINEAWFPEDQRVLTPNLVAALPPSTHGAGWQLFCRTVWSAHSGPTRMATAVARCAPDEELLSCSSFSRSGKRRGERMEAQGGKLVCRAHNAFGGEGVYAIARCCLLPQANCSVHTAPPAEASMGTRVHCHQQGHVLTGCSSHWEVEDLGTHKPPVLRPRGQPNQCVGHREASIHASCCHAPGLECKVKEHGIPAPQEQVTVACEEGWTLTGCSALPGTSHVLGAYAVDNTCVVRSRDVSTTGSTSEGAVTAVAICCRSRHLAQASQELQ
T1 sequence (P34972 whole entry): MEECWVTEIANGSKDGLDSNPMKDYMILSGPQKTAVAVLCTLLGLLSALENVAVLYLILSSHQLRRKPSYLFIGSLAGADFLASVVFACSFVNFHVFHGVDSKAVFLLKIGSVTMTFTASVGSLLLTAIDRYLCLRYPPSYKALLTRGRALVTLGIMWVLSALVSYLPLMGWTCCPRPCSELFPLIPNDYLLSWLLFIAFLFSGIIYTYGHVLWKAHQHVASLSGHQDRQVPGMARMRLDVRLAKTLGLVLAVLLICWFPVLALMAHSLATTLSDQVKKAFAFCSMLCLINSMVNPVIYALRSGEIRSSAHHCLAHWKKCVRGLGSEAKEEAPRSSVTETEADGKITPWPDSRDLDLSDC

COc1ccc(C(=O)c2cn(CC3CCOCC3)c3c(O)cccc23)cc1
inhibition [1]: > 50%
pKi [2]: 7.27
inhibition [3]: > 50%
pKi [4]: 5.45
pIC50 [5]: 6.57
Emax [6]: 190%
pEC50 [7]: 6.20
Emax [8]: 64.3%
Activity [9]: Active
Activity [10]: Active
Activity [11]: 135.3%
Activity [12]: 104.3%
inhibition [13]: inactive
Activity [14]: inactive
inhibition [15]: inactive
growth inhibition (GI) [16]: inactive
Activity [17]: inactive
Activity [18]: inactive
inhibition [19]: inactive

CCCOc1ccc2c(c1)c(C(=O)c1ccc(OC)cc1)cn2CC1CCOCC1
inhibition [1]: > 50%
pKi [2]: 5.87
inhibition [3]: > 50%
pKi [4]: 5.34
Activity [20]: inactive
Emax [21]: inactive
Activity [22]: inactive
Emax [23]: inactive
Activity [11]: 127.6%
Activity [12]: 95%
inhibition [13]: inactive
Activity [14]: inactive
inhibition [15]: inactive
growth inhibition (GI) [16]: inactive
Activity [17]: inactive
Activity [18]: inactive
inhibition [19]: inactive

Cc1ccc(Cn2nc(C(=O)N[C@@H]3C(C)(C)[C@@H]4CC[C@@]3(C)C4)cc2-c2ccc(Cl)c(C)c2)cc1
Emax [6]: 212%
Activity [22]: inactive
Emax [23]: inactive
Activity [11]: 94.5%
Activity [12]: 99.8%

COc1ccc(C(=O)c2cn(CC3CCOCC3)c3ccc(O)cc23)cc1
inhibition [1]: > 50%
pKi [2]: 6.92
inhibition [3]: > 50%
pKi [4]: 5.85
pEC50 [24]: 8.36
Emax [25]: 65.7%
pEC50 [7]: 7.20
Emax [8]: 62.2%
Activity [26]: Active
Activity [10]: Active
Activity [11]: 109.6%
Activity [12]: 105.5%
inhibition [13]: inactive
Activity [14]: inactive
inhibition [15]: inactive
growth inhibition (GI) [16]: inactive
Activity [17]: inactive
Activity [18]: inactive
inhibition [19]: inactive

CCCOc1cccc2c(C(=O)c3ccc(OC)cc3)cn(CC3CCOCC3)c12
inhibition [1]: > 50%
pKi [2]: 8.24
inhibition [3]: > 50%
pKi [4]: 6.30
pIC50 [5]: 7.51
Emax [6]: 263%
Activity [22]: inactive
Emax [23]: inactive
Activity [9]: Active
Activity [11]: 133.9%
Activity [12]: 105.4%
